Experimental data published in ChEMBL document CHEMBL4732107, “Synthesis and anticancer activity evaluation of naphthalene-substituted triazole spirodienones” (Eur J Med Chem, 2021).
The source made the active and inactive calls. The rule behind the calls is not given here.

Assays:
[1] = Acute toxicity in Kunming mouse assessed as clinical change in fur at 40 mg/kg, ip administered as single dose; type: organism-based; settings: in vivo
Outline: (§1)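 Kunming mice in four groups (n = 8, half male, half female) got one intraperitoneal dose of 10, 20 or 40 mg/kg, or vehicle. Body weights were recorded daily after dosing. Eyes, skin and fur were checked for clinical signs. Mortality was recorded. Mice were dissected to look for ascites and to assess liver volume.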

MDA-MB-231 [2] = experiment: Induction of apoptosis in human MDA-MB-231 cells assessed as viable cells at 0.1 uM measured after 24 hrs by annexin V-FITC/propidium iodide staining based flow cytometry (reference value: 90.9%); type: functional; settings: read-out: Activity
MDA-MB-231 [3] = experiment: Cell cycle arrest in human MDA-MB-231 cells assessed as accumulation at S phase at 1 uM measured after 24 hrs by propidium iodide staining based flow cytometry (reference value: 19.84%); type: functional
[4] = Acute toxicity in Kunming mouse assessed as development of ascites at 40 mg/kg, ip administered as single dose; type: organism-based; settings: in vivo; outline: as §1
MDA-MB-231 [5] = experiment: Induction of apoptosis in human MDA-MB-231 cells assessed as early apoptotic cells at 0.1 uM measured after 24 hrs by annexin V-FITC/propidium iodide staining based flow cytometry (reference value: 1.49%); type: functional
MDA-MB-231 [6] = experiment: Induction of apoptosis in human MDA-MB-231 cells assessed as late apoptotic cells at 1 uM measured after 24 hrs by annexin V-FITC/propidium iodide staining based flow cytometry (reference value: 2.84%); type: functional
[7] = Toxicity in mouse implanted with mouse 4T1 cells assessed as extramedullary hematopoiesis in spleen at 2 mg/kg, ip administered daily for 12 days measured post last dose by H and E staining based microscopic analysis; type: organism-based; settings: in vivo, 288 h, time 12 day
Outline: (§2)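 Orthotopic 4T1-bearing mice (n = 6 per group) were dosed i.p. daily with vehicle, compound at 1 or 2 mg/kg, or doxorubicin at 1 mg/kg. At the end of treatment, tumors and major organs (liver, spleen) were harvested and photographed. Sections were H&E stained and examined by microscope.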

[8] = Toxicity in mouse implanted with mouse 4T1 cells assessed as increase in liver size at 2 mg/kg, ip administered daily for 12 days measured post last dose; type: organism-based; settings: in vivo, 288 h, time 12 day; outline: as §2
[9] = Toxicity in mouse implanted with mouse 4T1 cells assessed as extramedullary hematopoiesis in liver at 2 mg/kg, ip administered daily for 12 days measured post last dose by H and E staining based microscopic analysis; type: organism-based; settings: in vivo, 288 h, time 12 day; outline: as §2
[10] = Acute toxicity in Kunming mouse assessed as body weight loss at 40 mg/kg, ip administered as single dose; type: organism-based; settings: in vivo; outline: as §1
4T1 [11] = experiment: Antitumor activity against mouse 4T1 cells implanted in mouse assessed as reduction in tumor weight at 1 to 2 mg/kg, ip administered daily for 12 days; type: functional, organism-based; settings: dose 1-2 mg/kg, time 12.0 day
Outline: (§3)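 Mice bearing orthotopic 4T1 tumors were randomized into 4 groups (n = 6) once tumors reached about 100 mm2. Groups received vehicle, test compound at 1 or 2 mg/kg, or doxorubicin at 1 mg/kg, given i.p. every day. Body weight and tumor volume were recorded daily. Tumors were excised and weighed at the end, and inhibition was calculated against the saline control.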

HeLa = experiment: Antiproliferative activity against human HeLa cells assessed as reduction in cell viability measured after 5 days by beckman coulter counting method; type: functional, cell-based; settings: 120 h
[12] = Acute toxicity in Kunming mouse assessed as clinical change in skin at 40 mg/kg, ip administered as single dose; type: organism-based; settings: in vivo; outline: as §1
MDA-MB-231 [13] = experiment: Cell cycle arrest in human MDA-MB-231 cells assessed as accumulation at G2 phase at 1 uM measured after 24 hrs by propidium iodide staining based flow cytometry (reference value: 5.77%); type: functional
Outline: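 MDA-MB-231 cells were seeded at 5 × 10^5 cells/mL and treated for 24 h. They were then trypsinized and washed twice in cold PBS. Cells were resuspended in PBS, stained with PI for 15 min at room temperature in the dark, and analyzed by flow cytometry.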

[14] = Acute toxicity in Kunming mouse assessed as clinical change in eyes at 40 mg/kg, ip administered as single dose; type: organism-based; settings: in vivo; outline: as §1
MDA-MB-231 [15] = experiment: Induction of apoptosis in human MDA-MB-231 cells assessed as necrotic cells at 0.1 uM measured after 24 hrs by annexin V-FITC/propidium iodide staining based flow cytometry (reference value: 4.74%); type: functional
MDA-MB-231 [16] = experiment: Antiproliferative activity against human MDA-MB-231 cells assessed as reduction in cell viability measured after 5 days by beckman coulter counting method; type: functional, cell-based; settings: MDA-MB-231, 120 h
MDA-MB-231 [17] = experiment: Induction of apoptosis in human MDA-MB-231 cells assessed as early apoptotic cells at 1 uM measured after 24 hrs by annexin V-FITC/propidium iodide staining based flow cytometry (reference value: 1.49%); type: functional
4T1 [18] = experiment: Antitumor activity against mouse 4T1 cells implanted in mouse assessed as tumor growth inhibition at 2 mg/kg, ip administered daily for 12 days relative to control; type: functional; settings: 4T1, ip, 288 h, time 12 day, read-out: TGI
Outline: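 Orthotopic 4T1 tumor-bearing mice were randomized into four groups (n = 6) once tumors reached about 100 mm2. Groups received vehicle (saline), test compound at 1 or 2 mg/kg, or doxorubicin 1 mg/kg, all intraperitoneally every day. Tumor volume and body weight were measured daily. Inhibition ratio was computed against saline at study end, and tumors were weighed.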

[19] = Acute toxicity in Kunming mouse assessed as decrease in liver volume at 40 mg/kg, ip administered as single dose; type: organism-based; settings: in vivo; outline: as §1
[20] = Toxicity in mouse implanted with mouse 4T1 cells assessed as change in body weight at 1 to 2 mg/kg, ip administered daily for 12 days measured daily during compound dosing; type: organism-based; settings: in vivo, 288 h, dose 1-2 mg/kg, time 12 day; outline: as §3
A549 = experiment: Antiproliferative activity against human A549 cells assessed as reduction in cell viability measured after 5 days by beckman coulter counting method; type: functional, cell-based; settings: A549, 120 h
Outline: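 Cells kept in DMEM with 10% FBS, 4 mM glutamine, 1 mM sodium pyruvate, penicillin/streptomycin and amphotericin, at 37 °C in 5% CO2. Seeded at 20,000 per well, then exposed to 5 concentrations for 5 days, with DMSO as vehicle. Viable cells counted on a cell viability analyzer. Viability expressed as treated/vehicle count, and IC50 taken from dose-response curves.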

[21] = Acute toxicity in ip dosed Kunming mouse administered as single dose; type: organism-based; settings: in vivo; outline: as §1
[22] = target: Tyrosine-protein kinase JAK2 (Homo sapiens, UniProt O60674); experiment: Inhibition of JAK2 (unknown origin)
Outline: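 Kinase inhibition was measured in two independent repeats, and IC50 is reported as their average with SD.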

Sequence of Tyrosine-protein kinase JAK2 (O60674 whole entry): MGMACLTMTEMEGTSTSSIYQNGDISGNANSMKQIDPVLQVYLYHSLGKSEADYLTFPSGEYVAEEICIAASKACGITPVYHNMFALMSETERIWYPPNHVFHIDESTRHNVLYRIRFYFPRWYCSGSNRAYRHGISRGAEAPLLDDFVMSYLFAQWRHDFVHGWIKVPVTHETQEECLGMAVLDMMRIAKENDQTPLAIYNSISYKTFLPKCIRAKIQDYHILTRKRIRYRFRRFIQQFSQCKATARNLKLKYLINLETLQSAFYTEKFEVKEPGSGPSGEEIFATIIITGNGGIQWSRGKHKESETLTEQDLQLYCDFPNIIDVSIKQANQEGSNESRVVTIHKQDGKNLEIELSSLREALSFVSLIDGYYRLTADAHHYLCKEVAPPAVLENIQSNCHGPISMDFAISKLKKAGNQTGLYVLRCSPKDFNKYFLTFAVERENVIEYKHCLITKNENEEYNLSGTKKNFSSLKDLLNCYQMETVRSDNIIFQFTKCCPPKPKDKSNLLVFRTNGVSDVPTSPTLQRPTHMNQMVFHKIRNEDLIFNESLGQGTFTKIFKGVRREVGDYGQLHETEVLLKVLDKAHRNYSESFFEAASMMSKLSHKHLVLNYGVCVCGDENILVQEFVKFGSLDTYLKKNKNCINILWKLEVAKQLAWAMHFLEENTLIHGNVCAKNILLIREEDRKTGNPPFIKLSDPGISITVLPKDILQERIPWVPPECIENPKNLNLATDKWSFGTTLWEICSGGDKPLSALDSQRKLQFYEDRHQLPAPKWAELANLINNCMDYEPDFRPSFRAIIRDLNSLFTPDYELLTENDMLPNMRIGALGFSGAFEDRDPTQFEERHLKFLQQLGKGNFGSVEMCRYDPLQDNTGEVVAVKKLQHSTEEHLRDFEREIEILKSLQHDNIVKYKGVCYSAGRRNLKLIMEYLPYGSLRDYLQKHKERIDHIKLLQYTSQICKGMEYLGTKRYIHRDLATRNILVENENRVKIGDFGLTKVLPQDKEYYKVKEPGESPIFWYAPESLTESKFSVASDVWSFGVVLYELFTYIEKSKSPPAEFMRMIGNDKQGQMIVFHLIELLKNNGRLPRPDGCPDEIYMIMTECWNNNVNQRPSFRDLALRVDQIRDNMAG

SMILES: O=C1C=CC2(C=C1)OCC(=O)N2c1nc(-c2cccc3ccccc23)nn1-c1ccccc1
- Activity [1]: Non-Toxic
- viability at 0.1 µM (MDA-MB-231 [2]): 90.8%
- Activity (MDA-MB-231 [3]): 36.99%
- Activity [4]: Toxic
- Activity (MDA-MB-231 [5]): 1.32%
- Activity (MDA-MB-231 [6]): 29%
- Activity [7]: Toxic
- Activity [8]: Toxic
- Activity [9]: Toxic
- Activity [10]: Toxic
- Activity (4T1 [11]): Active
- IC50 (HeLa): 70 nM
- Activity [12]: Non-Toxic
- Activity (MDA-MB-231 [13]): 23.87%
- Activity [14]: Non-Toxic
- Activity (MDA-MB-231 [15]): 5.16%
- IC50 (MDA-MB-231 [16]): 50 nM
- Activity (MDA-MB-231 [17]): 22.2%
- inhibition in vivo at 2 mg/kg (4T1 [18]): 38.8%
- Activity [19]: Toxic
- Activity [20]: Non-Toxic
- IC50 (A549): 80 nM
- MTD [21]: > 40 mg/kg
- IC50 [22]: 59000 nM
